Reference: PMC5430754 (Acta Pharmaceutica Sinica. B, 2017)
Like-named read-outs stand apart in the source and are kept apart here.

Key:
sucrase = sucrase (Rattus norvegicus, UniProt P23739); experiment: α-glucosidase; type: biochemical; settings: for Sucrase Inhibition (%): at the concentration of 10^—5 mol/L
maltase = experiment: α-glucosidase; type: biochemical, Rat; settings: for Maltase Inhibition (%): at the concentration of 10^—5 mol/L; for IC50: read-out: Maltase IC50, isolated compounds
Summary of the method: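 Rat small-intestinal brush-border membrane vesicles, suspended in 0.1 mol/L phosphate buffer pH 6.0, served as the α-glucosidase source. Enzyme, substrate and test compound were incubated in the same buffer for 30 min at 37 °C. The reaction was stopped by heating to 80–85 °C for 3 min. Released glucose was measured by the glucose oxidase method. Triplicates at five concentrations gave IC50 from dose–response curves; % inhibition was measured at 10⁻⁵ mol/L.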

[1] = molecular target: T1, porcine pancreatic lipase (Sus scrofa, UniProt P00591); experiment: lipase inhibitory activity; type: biochemical; settings: for Lipase Inhibition (%): at the concentration of 10^—5 mol/L; for inhibition at 10 µM: 1 h, read-out: Lipase Inhibition (%)
T1 sequence (P00591 1-450): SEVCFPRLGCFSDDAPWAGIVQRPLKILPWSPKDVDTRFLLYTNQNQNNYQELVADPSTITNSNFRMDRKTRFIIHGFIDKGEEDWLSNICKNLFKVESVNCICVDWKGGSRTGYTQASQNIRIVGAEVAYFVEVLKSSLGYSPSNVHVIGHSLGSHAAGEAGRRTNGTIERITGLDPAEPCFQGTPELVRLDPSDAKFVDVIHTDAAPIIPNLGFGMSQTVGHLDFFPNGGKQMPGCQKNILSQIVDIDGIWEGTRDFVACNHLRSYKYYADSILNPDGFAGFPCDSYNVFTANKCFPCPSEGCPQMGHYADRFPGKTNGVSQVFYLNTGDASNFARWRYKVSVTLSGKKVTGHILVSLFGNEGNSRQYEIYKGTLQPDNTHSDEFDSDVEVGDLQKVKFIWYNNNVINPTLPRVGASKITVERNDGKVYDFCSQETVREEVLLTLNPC

[2] = read-out: Sucrase IC50, isolated compounds

Sequence of sucrase (P23739 whole entry): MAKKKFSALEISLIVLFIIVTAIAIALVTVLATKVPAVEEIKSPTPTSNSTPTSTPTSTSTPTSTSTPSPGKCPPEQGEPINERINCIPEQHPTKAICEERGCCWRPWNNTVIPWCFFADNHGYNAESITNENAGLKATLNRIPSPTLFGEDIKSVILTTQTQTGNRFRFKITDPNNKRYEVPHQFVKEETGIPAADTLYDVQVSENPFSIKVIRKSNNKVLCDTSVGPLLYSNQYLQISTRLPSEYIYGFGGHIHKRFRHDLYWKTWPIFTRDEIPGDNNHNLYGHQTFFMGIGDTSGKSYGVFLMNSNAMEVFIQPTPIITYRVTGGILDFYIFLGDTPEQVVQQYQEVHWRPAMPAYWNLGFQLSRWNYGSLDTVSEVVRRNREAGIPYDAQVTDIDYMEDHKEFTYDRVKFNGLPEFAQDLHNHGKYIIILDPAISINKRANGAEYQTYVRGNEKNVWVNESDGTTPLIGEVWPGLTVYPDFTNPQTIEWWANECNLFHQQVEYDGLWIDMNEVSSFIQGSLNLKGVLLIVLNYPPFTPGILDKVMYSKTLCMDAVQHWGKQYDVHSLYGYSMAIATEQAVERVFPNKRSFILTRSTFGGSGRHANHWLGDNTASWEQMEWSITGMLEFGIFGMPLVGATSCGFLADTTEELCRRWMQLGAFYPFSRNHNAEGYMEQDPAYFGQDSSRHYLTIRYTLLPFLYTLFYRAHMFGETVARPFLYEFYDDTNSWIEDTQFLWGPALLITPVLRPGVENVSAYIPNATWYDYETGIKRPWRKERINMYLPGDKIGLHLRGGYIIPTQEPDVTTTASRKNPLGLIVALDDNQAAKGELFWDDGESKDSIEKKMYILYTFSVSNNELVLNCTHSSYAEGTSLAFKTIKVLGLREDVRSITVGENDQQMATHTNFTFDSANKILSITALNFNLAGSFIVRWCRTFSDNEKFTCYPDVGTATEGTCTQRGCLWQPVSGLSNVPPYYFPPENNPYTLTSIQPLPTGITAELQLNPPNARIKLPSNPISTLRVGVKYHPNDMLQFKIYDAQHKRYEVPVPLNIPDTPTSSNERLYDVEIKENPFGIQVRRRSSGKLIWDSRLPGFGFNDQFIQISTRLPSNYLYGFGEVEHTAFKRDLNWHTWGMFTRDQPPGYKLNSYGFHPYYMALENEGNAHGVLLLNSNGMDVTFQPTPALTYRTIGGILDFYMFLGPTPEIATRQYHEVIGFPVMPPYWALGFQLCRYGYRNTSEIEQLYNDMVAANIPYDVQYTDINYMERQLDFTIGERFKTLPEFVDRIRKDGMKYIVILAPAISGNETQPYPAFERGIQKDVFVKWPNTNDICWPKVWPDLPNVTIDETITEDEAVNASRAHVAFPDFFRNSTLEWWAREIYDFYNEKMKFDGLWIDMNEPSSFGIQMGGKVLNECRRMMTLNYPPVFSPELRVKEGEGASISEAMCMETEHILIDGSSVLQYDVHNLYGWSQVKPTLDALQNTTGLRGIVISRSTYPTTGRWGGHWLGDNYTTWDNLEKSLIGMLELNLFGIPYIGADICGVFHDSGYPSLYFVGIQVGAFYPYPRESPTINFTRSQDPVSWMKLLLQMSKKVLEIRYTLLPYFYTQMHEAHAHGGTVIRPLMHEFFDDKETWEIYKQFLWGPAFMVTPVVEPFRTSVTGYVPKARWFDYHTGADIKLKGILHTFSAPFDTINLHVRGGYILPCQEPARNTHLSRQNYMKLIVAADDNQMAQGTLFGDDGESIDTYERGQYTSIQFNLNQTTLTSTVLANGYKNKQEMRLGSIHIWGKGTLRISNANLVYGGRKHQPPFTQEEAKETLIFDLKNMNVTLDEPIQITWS

SMILES	Sucrase Inhibition (%) (sucrase)	Maltase Inhibition (%) (maltase)	IC50 (maltase)	Lipase Inhibition (%) [1]	IC50 (sucrase; [2])	IC50 ([1]; read-out: Lipase IC50, isolated compounds)	IC50 [1]	inhibition at 10 µM [1]	IC50 (sucrase)	inhibition at 10 µM (sucrase; 0.5 h, read-out: Sucrase Inhibition (%))
O=C(/C=C\c1ccc(O)cc1)O[C@@H]1Cc2c(O)cc(O)cc2O[C@@H]1c1ccc(O)c(O)c1 [Compound 1, (–)-epicatechin-3-O-(Z)-coumarate]	45.4%	71.8%	49.7 µM	42.6%						
O=C(/C=C/c1ccc(O)c(O)c1)O[C@@H]1Cc2c(O)cc(O)cc2O[C@@H]1c1ccc(O)c(O)c1 [Compound 3, (–)-epicatechin-3-O-(E)-caffeate]	64.5%			36.3%	107 µM					
Oc1cc(O)c2c(c1)O[C@H](c1ccc(O)c(O)c1)[C@@H](O)C2 [Compound 4, (+)-catechin]	21.5%	16.1%		64.9%		39.7 µM				
Oc1cc(O)c2c(c1)O[C@H](c1ccc(O)c(O)c1)[C@H](O)C2 [Compound 6, (–)-epicatechin]		48.5%					32.2 µM	70.4%		
O=C(/C=C/c1ccc(O)cc1)O[C@@H]1Cc2c(O)cc(O)cc2O[C@@H]1c1ccc(O)c(O)c1 [Compound 2, (–)-epicatechin-3-O-(E)-coumarate]	71.3%			41.6%	62.1 µM					
O=C1c2c(O)cc(O)cc2O[C@H](c2cc(O)c(O)c(O)c2)[C@H]1O [Compound 5, ampelopsin]		92.0%	200 µM				20.4 µM	92.1%	74.6 µM	90.4%
